Source: ChEMBL document CHEMBL1157836, “Dibenzocyclooctadiene lignans from Schisandra wilsoniana and their anti-HIV-1 activities” (J Nat Prod, 2010)
≈ marks a conversion by molar mass, not a printed value.

What was measured:
[1] = system: Human immunodeficiency virus 1; test: Antiviral activity against HIV1 infected in human C8166 cells assessed as inhibition of virus-induced cytopathic effect; type: functional, organism-based; conditions: Human immunodeficiency virus 1, C8166
Outline: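 HIV-1 cytopathic-effect inhibition assay in C8166 cells, giving EC50. AZT served as the positive control. Cytotoxicity was determined in parallel.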

[2] = Therapeutic index, ratio of CC50 for C8166 cells to EC50 for HIV1; type: cell-based; conditions: human, read-out: TI
Outline: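 TI was calculated as CC50 over EC50. CC50 came from the MTT assay on C8166 cells; EC50 came from HIV-1 cytopathic-effect inhibition in C8166 cells, run in parallel.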

[3] = Cytotoxicity against human C8166 cells by MTT assay; type: cell-based
Outline: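 C8166 cells were tested by MTT assay alongside the anti-HIV-1 determination, giving CC50. AZT served as the positive control.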

SMILES	EC50 [1]	selectivity ratio [2]	CC50 [3]
COc1c(O)cc2c(c1OC)-c1c(cc(O)c(OC)c1OC)[C@H](OC(=O)c1ccccc1)[C@@H](C)[C@@H](C)C2	2.1 µg/mL (≈ 4.13 µM)	6.7	14.2 µg/mL (≈ 27.9 µM)
COc1c(O)cc2c(c1O)-c1c(cc(O)c(OC)c1OC)C[C@@H](C)[C@@H](C)C2 [MARLIGNAN A]	2.6 µg/mL (≈ 6.94 µM)	6	15.8 µg/mL (≈ 42.2 µM)
COc1cc2c(c(O)c1OC)-c1c(cc(O)c(OC)c1O)C[C@@H](C)[C@@H](C)C2 [MARLIGNAN B]	5.1 µg/mL (≈ 13.6 µM)	8.4	43.4 µg/mL (≈ 116 µM)
COc1cc2c(c(O)c1O)-c1c(cc(OC)c(OC)c1O)C[C@@H](C)[C@@H](C)C2 [MARLIGNAN C]	5 µg/mL (≈ 13.4 µM)	13.2	65.6 µg/mL (≈ 175 µM)
COc1c(O)cc2c(c1OC)-c1c(cc(O)c(OC)c1OC)[C@H](O)[C@@H](C)[C@@H](C)C2 [MARLIGNAN D]	2.5 µg/mL (≈ 6.18 µM)	5.7	14.2 µg/mL (≈ 35.1 µM)
COc1c(O)cc2c(c1OC)-c1c(cc(O)c(OC)c1OC)[C@H](OC(C)=O)[C@@H](C)[C@@H](C)C2 [MARLIGNAN E]	1.6 µg/mL (≈ 3.58 µM)	8.7	13.7 µg/mL (≈ 30.7 µM)
COc1c(O)cc2c(c1OC)-c1c(cc(O)c(OC)c1OC)[C@H](OC)[C@@H](C)[C@@H](C)C2 [MARLIGNAN F]	1.4 µg/mL (≈ 3.35 µM)	15.6	21.4 µg/mL (≈ 51.1 µM)
COc1c(O)cc2c(c1OC)-c1c(cc(O)c(OC)c1OC)C(=O)[C@@H](C)[C@@H](C)C2 [MARLIGNAN H]	2.6 µg/mL (≈ 6.46 µM)	17.6	46.5 µg/mL (≈ 116 µM)
COc1cc2c(c(OC)c1OC)-c1c(cc(OC)c(OC)c1OC)[C@H](OC(C)=O)[C@@H](C)[C@@H](C)C2 [MARLIGNAN I]	2.9 µg/mL (≈ 6.11 µM)	4.6	13.5 µg/mL (≈ 28.4 µM)
CCO[C@H]1c2cc(OC)c(OC)c(OC)c2-c2c(cc(OC)c(OC)c2OC)C[C@H](C)[C@@H]1C [MARLIGNAN J]	1.9 µg/mL (≈ 4.13 µM)	9.3	17.2 µg/mL (≈ 37.3 µM)
COc1cc2c(c(OC)c1OC)-c1c(cc(O)c(OC)c1O)C[C@H](C)[C@@](C)(O)C2 [MARLIGNAN K]	1.9 µg/mL (≈ 4.7 µM)	7.7	14.8 µg/mL (≈ 36.6 µM)
COc1c(O)cc2c(c1OC)-c1c(cc(O)c(OC)c1OC)C[C@](C)(O)[C@@H](C)C2 [MARLIGNAN L]	1.4 µg/mL (≈ 3.46 µM)	16.4	22.6 µg/mL (≈ 55.9 µM)
